Rows were chosen to be rich in hits. Some 4.1% of all compounds tested hit in one or more screens of this group.
hERG rescue: hERG (human) protection from proarrhythmic block; CHO-hERG, FluxOR thallium flux, dofetilide IC70 present; AID 1511; Q12809; activation (rescue from dofetilide block), less the hit threshold, % at 10 µM; 310,000 tested, 0.51% active;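 active = activation above the mean of controls blocked by dofetilide plus 5 SD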;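 note: thallium influx through hERG after potassium depolarization seen as dye fluorescence rise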
KCNK9 block: human KCNK9 channel inhibition. Q9NPC2. HEK293 KCNK9, FluxOR thallium flux fluorescence; hits give low values. B-score at 10 µM. 310,000 tested, 1.2% active;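 active = ratio B-score over 3 SD below the library mean, with starting fluorescence within 5 SD of its mean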;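 note: negative B-score means less thallium flux so channel inhibition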
KCC2 mod: modulators of human KCC2 chloride dependent transport. Q9H2X9. KCC2 cells, thallium flux FluoZin-2 fluorescence. B-score of Tl+ flux slope (higher = more flux/activation; lower = inhibition) at 10 µM. 190,000 tested, 2.2% active;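 active = thallium flux slope and its plate-corrected score both differing from the plate sample mean at a set confidence after two filtering rounds, in either direction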;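 note: slope of fluorescence scaled to starting intensity during 10 to 20 s after thallium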
Target sequence (Q9H2X9 whole entry, looked up): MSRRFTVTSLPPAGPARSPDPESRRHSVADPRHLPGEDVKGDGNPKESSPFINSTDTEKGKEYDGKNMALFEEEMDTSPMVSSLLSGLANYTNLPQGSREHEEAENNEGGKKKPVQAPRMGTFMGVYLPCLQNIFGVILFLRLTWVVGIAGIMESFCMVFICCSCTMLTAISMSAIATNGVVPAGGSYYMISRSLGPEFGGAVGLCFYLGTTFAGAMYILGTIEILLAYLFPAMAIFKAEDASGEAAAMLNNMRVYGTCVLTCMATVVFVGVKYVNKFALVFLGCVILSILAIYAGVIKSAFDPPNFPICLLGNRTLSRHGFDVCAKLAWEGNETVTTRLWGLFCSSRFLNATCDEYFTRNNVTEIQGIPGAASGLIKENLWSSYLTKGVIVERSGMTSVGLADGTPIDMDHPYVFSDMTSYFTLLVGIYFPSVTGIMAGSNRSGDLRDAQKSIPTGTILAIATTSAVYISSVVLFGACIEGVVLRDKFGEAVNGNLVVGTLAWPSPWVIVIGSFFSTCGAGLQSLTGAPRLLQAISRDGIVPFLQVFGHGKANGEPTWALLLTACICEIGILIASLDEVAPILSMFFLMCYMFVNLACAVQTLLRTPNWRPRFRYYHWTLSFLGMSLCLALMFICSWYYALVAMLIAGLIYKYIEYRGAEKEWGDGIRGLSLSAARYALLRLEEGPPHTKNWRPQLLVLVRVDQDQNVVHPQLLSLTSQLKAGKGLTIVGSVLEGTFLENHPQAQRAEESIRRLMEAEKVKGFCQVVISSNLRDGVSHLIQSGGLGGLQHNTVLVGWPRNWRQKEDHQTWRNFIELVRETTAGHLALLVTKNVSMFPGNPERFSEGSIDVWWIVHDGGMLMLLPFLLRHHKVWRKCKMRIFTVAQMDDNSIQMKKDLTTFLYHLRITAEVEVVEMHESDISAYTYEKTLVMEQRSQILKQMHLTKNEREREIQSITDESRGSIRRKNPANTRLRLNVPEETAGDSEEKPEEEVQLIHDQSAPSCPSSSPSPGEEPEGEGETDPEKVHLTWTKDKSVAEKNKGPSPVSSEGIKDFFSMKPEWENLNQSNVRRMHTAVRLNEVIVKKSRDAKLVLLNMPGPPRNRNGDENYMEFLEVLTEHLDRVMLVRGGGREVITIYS
KCNQ1 act: potentiators or activators of human KCNQ1 potassium channel. B-score at 10 µM. AID 2648. CHO-K1 KCNQ1, thallium flux FluxOR fluorescence; hits give high values. 310,000 tested, 0.35% active. P51787;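 active = fluorescence ratio B-score, a plate-corrected score, at least three library SD, with initial intensity B-score within 5 SD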
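Doses: Single concentration per compound, DMSO matched to controls | Test system: KCNQ1-transfected CHO-K1 cells | Timing: 90 min dye loading and 20 min compound exposure, both at room temperature | Measured by: Kinetic FluxOR thallium fluorescence, 10-s 1-Hz baseline, 110-s post-stimulus read | Medium: Assay buffer with matched DMSO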
KCNK3 inh: human KCNK3 channel inhibition, primary screen; O14649; CHO-KCNK3 thallium flux, FluxOR fluorescence; hits give low values; B-score at 10 µM; 340,000 tested, 0.84% active; AID 602410;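 active = B-score under library mean minus 4 SD, starting fluorescence ratio at most library mean plus 5 SD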;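 note: more negative B-score means stronger inhibition of thallium flux through KCNK3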
KCNQ1 block: inhibitors of human KCNQ1 potassium channel; CHO-K1 KCNQ1, FluxOR thallium flux fluorescence; hits give high values; AID 2642; 310,000 tested, 1.3% active; B-score at 10 µM;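 active = compounds whose thallium flux B-score, printed positive for inhibition, exceeds three library SD while starting fluorescence stays within three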;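 note: channel opened by potassium depolarization with thallium stimulus after 20 min compound exposure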
* = called active by the depositor.

Results for O=c1ccc2cc3c4c(c2o1)CCCN4CCC3 ?
hERG rescue: -48; KCNK9 block: inactive; KCC2 mod: inactive; KCNQ1 act: inactive; KCNK3 inh: inactive; KCNQ1 block: inactive

How did Cc1ccc(CSCCNC(=O)CN2C(=O)c3ccccc3S2(=O)=O)cc1 do in these assays?
hERG rescue: 4.9*; KCNK9 block: inactive; KCC2 mod: -2.5; KCNQ1 act: inactive; KCNK3 inh: inactive; KCNQ1 block: inactive

How did Cc1[nH]nc(Nc2ccc(Br)cc2)c1[N+](=O)[O-] do in these assays?
hERG rescue: -2; KCNK9 block: inactive; KCC2 mod: 0.36; KCNQ1 act: inactive; KCNK3 inh: inactive; KCNQ1 block: inactive

What do the screens show for `COc1ccccc1OCC(=O)NNC(=O)C1CCN(c2ncnc3sc(C)c(C)c23)CC1`?
KCNK3 inh: inactive

What do the screens show for `O=C(Nc1nc2ccccc2[nH]1)c1cccc([N+](=O)[O-])c1`?
hERG rescue: -4; KCNK9 block: inactive; KCNQ1 act: inactive; KCNK3 inh: inactive; KCNQ1 block: inactive

What do the screens show for `CCC(=O)Oc1ccc2c(c1)O/C(=C\c1ccco1)C2=O`?
hERG rescue: -16; KCNK9 block: inactive; KCC2 mod: inactive; KCNQ1 act: inactive; KCNK3 inh: inactive; KCNQ1 block: 6*

How did S=C(Nc1ccc(Nc2ccccc2)cc1)Nc1ccccn1 do in these assays?
hERG rescue: -7; KCNK9 block: -7.1*; KCC2 mod: 0.72; KCNQ1 act: inactive; KCNK3 inh: inactive; KCNQ1 block: inactive

What do the screens show for `COc1ccccc1OCC(=O)N/N=C1\CCCCc2ccccc21`?
hERG rescue: -15; KCNK9 block: inactive; KCC2 mod: -2.6; KCNQ1 act: inactive; KCNK3 inh: inactive; KCNQ1 block: inactive

What do the screens show for `Cc1ccc(S(=O)(=O)N(C)C)cc1NC(=S)NC(C)CCCC(C)C` (centres undefined)?
hERG rescue: 6.6*; KCNK9 block: inactive; KCC2 mod: -0.56; KCNQ1 act: inactive; KCNK3 inh: inactive; KCNQ1 block: inactive

How did CCOc1nc(N2CCOCC2)nc(N2CCOCC2)n1 do in these assays?
hERG rescue: -2; KCNK9 block: inactive; KCC2 mod: -0.29; KCNQ1 act: inactive; KCNK3 inh: inactive; KCNQ1 block: inactive

What do the screens show for `O=S(=O)(Nc1cc(Sc2cccc3cccnc23)c(O)c2ccccc12)c1ccc(F)cc1`?
hERG rescue: -5; KCNK9 block: inactive; KCC2 mod: 48*; KCNQ1 act: inactive; KCNQ1 block: inactive

Results for Clc1ccc(OCc2cc(-c3ccccc3)no2)c(Cl)c1 ?
hERG rescue: 0; KCNK9 block: -7.4*; KCNQ1 act: inactive; KCNK3 inh: inactive; KCNQ1 block: inactive

What do the screens show for `O=C(COC(=O)/C=C/c1cccc([N+](=O)[O-])c1)Nc1ccc(Cl)cn1`?
KCNK3 inh: inactive

Results for O=C(NCC(c1cccs1)N1CCOCC1)C1CCN(S(=O)(=O)c2ccccc2C(F)(F)F)CC1 (centres undefined) ?
hERG rescue: -8; KCNK9 block: inactive; KCNQ1 act: inactive; KCNK3 inh: inactive; KCNQ1 block: inactive

What do the screens show for `Cc1c(N2C(=O)/C(=C/c3cccc4ccccc34)SC2=S)c(=O)n(-c2ccccc2)n1C`?
hERG rescue: -8; KCNK9 block: inactive; KCC2 mod: -6.8*; KCNQ1 act: inactive; KCNK3 inh: inactive; KCNQ1 block: inactive

Results for Oc1c(N=NC(=S)Nc2ccccc2F)c2ccccc2n1Cc1ccccc1Cl ?
hERG rescue: 21*; KCNK9 block: inactive; KCC2 mod: 3.8; KCNQ1 act: 10*; KCNK3 inh: inactive; KCNQ1 block: inactive

Results for Cc1cc2cc3c(cc2nc1SCC(=O)O)OCCO3 ?
hERG rescue: -8; KCNK9 block: inactive; KCC2 mod: 0.98; KCNQ1 act: inactive; KCNK3 inh: inactive; KCNQ1 block: inactive

How did Cc1cc(C(=O)COC(=O)c2cc(Cl)ccc2N)c(C)n1Cc1ccco1 do in these assays?
hERG rescue: -4; KCNK9 block: inactive; KCC2 mod: 0.38; KCNQ1 act: inactive; KCNK3 inh: inactive; KCNQ1 block: inactive

How did CCC(OC(=O)C(CC(C)C)NC(=O)c1ccccc1)C(=O)Nc1nnc(C)s1 (centres undefined) do in these assays?
KCNK3 inh: inactive

What do the screens show for `CCN1CCN(c2ncnc3scc(-c4ccc(C)cc4)c23)CC1`?
hERG rescue: -8; KCNK9 block: inactive; KCNQ1 act: inactive; KCNK3 inh: inactive; KCNQ1 block: inactive

What do the screens show for `CN(c1ccc(F)cc1)S(=O)(=O)c1ccc(Cl)c(C(=O)Nc2ccc3c(c2)CCC3)c1`?
hERG rescue: -11; KCNK9 block: -6.9*; KCC2 mod: -4; KCNQ1 act: inactive; KCNK3 inh: inactive; KCNQ1 block: inactive

What do the screens show for `COc1ccc(NC(=O)c2oc3ccccc3c2NC(=O)c2ccco2)c(OC)c1`?
hERG rescue: -11; KCNK9 block: -7.8*; KCNQ1 act: inactive; KCNK3 inh: inactive; KCNQ1 block: inactive

Results for O=C(Cn1c(=O)oc2ccccc21)Nc1nnc(N2CCCCCC2)s1 ?
hERG rescue: -3; KCNK9 block: inactive; KCC2 mod: 1.1; KCNQ1 act: inactive; KCNK3 inh: inactive; KCNQ1 block: inactive

What do the screens show for `COc1ccccc1N(CC(=O)N/N=C/c1ccc(OCC(=O)NCc2ccco2)cc1)S(=O)(=O)c1ccc(C)cc1`?
hERG rescue: -12; KCNK9 block: inactive; KCC2 mod: -1.2; KCNQ1 act: inactive; KCNK3 inh: inactive; KCNQ1 block: inactive

What do the screens show for `O=C(NCCC1=CCCCC1)c1ccc(Br)o1`?
hERG rescue: -13; KCNK9 block: inactive; KCNQ1 act: inactive; KCNK3 inh: inactive; KCNQ1 block: inactive

How did COc1ccc(C(=O)N2CCCC(CO)(Cc3ccccc3C)C2)o1 (centres undefined) do in these assays?
hERG rescue: -11; KCNK9 block: inactive; KCNQ1 act: inactive; KCNK3 inh: inactive; KCNQ1 block: inactive

What do the screens show for `O=C(CCn1c(=O)oc2ccccc21)N1CCN(c2ccccc2F)CC1`?
hERG rescue: 5.3*; KCNK9 block: inactive; KCNQ1 act: inactive; KCNK3 inh: inactive; KCNQ1 block: inactive

Results for CCOC(=O)C(O)(CC(=O)Nc1ccc(Cl)cc1Cl)C(F)(F)F (centres undefined) ?
hERG rescue: -11; KCNK9 block: inactive; KCC2 mod: -0.48; KCNQ1 act: inactive; KCNK3 inh: inactive; KCNQ1 block: inactive

How did Cc1ccc(NC(=O)c2ccc3c(c2)OCO3)cc1Cl do in these assays?
hERG rescue: 13*; KCNK9 block: inactive; KCNQ1 act: inactive; KCNK3 inh: inactive; KCNQ1 block: inactive

High-throughput results (PubChem BioAssay)
